Active and inactive are the calls of the source. No cut-off for these calls is given here.
Tests used:
[1] = system: RAW264.7; assay: Inhibition of M1 polarization in mouse RAW264.7 cells assessed as down regulation of CD80 mRNA expression at 300 nM measured after 24 hrs by qRT-PCR analysis; format: functional, cell-based
[2] = system: RAW264.7; assay: Modulation of M2 polarization in mouse RAW264.7 cells assessed as up regulation of IL13 mRNA expression at 300 nM measured after 24 hrs by qRT-PCR analysis; format: functional, cell-based
[3] = system: RAW264.7; assay: Modulation of M1 polarization in mouse RAW264.7 cells assessed as change in Mcp1 mRNA expression at 300 nM measured after 24 hrs by qRT-PCR analysis relative to control; format: functional, cell-based; details: RAW264.7, 24 h, read-out: FC
Method in brief: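 RAW264.7 cells (DMEM, 10% FBS) exposed 24 h to 300 nM compound alone; LPS 50 ng/ml as positive control. Mcp1 mRNA by qRT-PCR; fold change = dosed group level / control group level.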

[4] = system: RAW264.7; assay: Inhibition of M1 polarization in mouse RAW264.7 cells assessed as down regulation of IL1R2 mRNA expression at 300 nM measured after 24 hrs by qRT-PCR analysis; format: functional, cell-based
[5] = system: Mus musculus; assay: Antiinflammatory activity in C57BL/6J mouse model of MOG (35 to 55 residues)/pertussis toxin/complete Freund's adjuvant-induced experimental allergic encephalomyelitis assessed as reduction in infiltration in spinal cord at 200 mg/kg, ig administered daily starting from 7 days post-immunization measured after 14 days post-immunization by H and E staining based microscopic analysis; format: functional, organism-based
Method in brief: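 EAE mice dosed daily in saline from day 7 were perfused with PBS and fixed in 4% PFA on day 14; spinal cords were taken. For LFB, frozen OCT sections sat 3 h in 0.1% Luxol Fast Blue at 56-60°C, were differentiated in 0.05% lithium carbonate for 10-12 s, cleared in 70% ethanol, dehydrated and mounted. For H&E, paraffin sections were stained to assess inflammation.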

[6] = AUC (0 to infinity) in Sprague-Dawley rat at 50 mg/kg, po administered as single dose via gavage by LC/MS analysis; format: ADME, organism-based; parameters: dose 50 mg/kg, time infinity, route oral; details: in vivo
Method in brief: (§1)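 Single dose in rats; venous blood (100 µL) drawn at 0, 0.5, 1, 2, 4, 8 and 12 h, plasma separated by centrifugation and held at -20 °C. Compound measured by LC/MS; Cmax, Tmax, t1/2 and AUC derived from the concentration–time data.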

[7] = system: BMDM; assay: Modulation of M2 polarization in C57BL/6J mouse BMDM cells assessed as up regulation of Mrc1 mRNA expression at 300 nM measured after 24 hrs by qRT-PCR analysis; format: functional, cell-based
Method in brief: (§2)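 BMDMs treated 24 h with 300 nM compound at 37 °C, 5% CO2. Trizol RNA extraction, then qRT-PCR for Arg1, Mrc1 and Fizz1 mRNA. Mean ± SEM.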

[8] = system: RAW264.7; assay: Modulation of M2 polarization in mouse RAW264.7 cells assessed as up regulation of CD163 mRNA expression at 300 nM measured after 24 hrs by qRT-PCR analysis; format: functional, cell-based
[9] = system: Mus musculus; assay: (§3) Inhibition of M1 polarization in C57BL/6J mouse model of MOG (35 to 55 residues)/pertussis toxin/complete Freund's adjuvant-induced experimental allergic encephalomyelitis assessed as CD86 level in draining lymph nodes at 200 mg/kg, ig administered daily starting from 7 days post-immunization measured after 13 to 19 days post-immunization by flow cytometry analysis (reference value: 18.4%); format: functional; parameters: scale not given: the % may be the effect or the level left
Method in brief: (§4)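 MOG35-55/CFA EAE mice were dosed daily in saline from day 7 and sampled between days 13 and 19. Cells came from spleen and dLN by mechanical dissociation and from CNS by collagenase IV/Percoll. They were stained for F4/80 with CD206 (M2) or CD86 (M1), and each was read by flow cytometry as a percentage of total F4/80+ macrophages.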

[10] = system: RAW264.7; assay: Modulation of M2 polarization in mouse RAW264.7 cells assessed as up regulation of CCR2 mRNA expression at 300 nM measured after 24 hrs by qRT-PCR analysis; format: functional, cell-based
[11] = Oral bioavailability in Sprague-Dawley rat at 50 mg/kg administered as single dose via gavage by LC/MS analysis; format: ADME, organism-based; details: in vivo
[12] = Tmax in Sprague-Dawley rat at 10 mg/kg, iv administered as single dose by LC/MS analysis; format: ADME, organism-based; details: in vivo; method in brief: as §1
[13] = system: BMDM; assay: Antiinflammatory activity in LPS-induced C57BL/6J mouse BMDM cells assessed as suppression of M1 macrophage-stimulated CD4 positive T-cell proliferation at 300 nM preincubated for 48 hrs followed by CD4 positive T-cell addition and measured after 72 hrs by CFSE dye based FACS analysis; format: functional
Method in brief: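 BMDMs given 300 nM compound with 50 ng/ml LPS for 48 h on day 5 of differentiation; drug removed day 7. Cells then cocultured 1:1 with CFSE-labelled negatively selected naïve CD4+ T cells plus 500 ng/ml anti-CD3 and 500 ng/ml anti-CD28. T-cell proliferation (CFSE MFI, % proliferated) read by flow cytometry after 72 h. Mean ± SEM, at least three independent experiments.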

[14] = system: Mus musculus; assay: as §3, with “Induction” for “Inhibition”, “M2” for “M1”, “CD206” for “CD86”, “6.5%)” for “18.4%)”; format: functional; method in brief: as §4
[15] = Cmax in Sprague-Dawley rat at 10 mg/kg, iv administered as single dose by LC/MS analysis; format: ADME, organism-based; parameters: dose 10 mg/kg, route intravenous; details: in vivo; method in brief: as §1
[16] = system: Mus musculus; assay: as §3, with “Antiinflammatory activity” for “Inhibition of M1 polarization”, “effect on dendritic cell population” for “CD86 level”, “nodes by measuring change in CD11c level” for “nodes”, “analysis” for “analysis (reference value: 18.4%)”; format: functional, organism-based
Method in brief: (§5)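 MOG35-55/CFA EAE mice were dosed daily in saline from day 7 and sampled between days 13 and 19. Spleens and dLNs were mechanically dissociated to single cells. CNS cells came from collagenase IV digestion and a 70%/30% Percoll gradient. Cells were surface-stained with fluorochrome antibodies, including CD4, CD11b, CD11c and MHC-II, and analysed by flow cytometry.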

[17] = system: RAW264.7; assay: Inhibition of M1 polarization in mouse RAW264.7 cells assessed as down regulation of TNFSF15 mRNA expression at 300 nM measured after 24 hrs by qRT-PCR analysis; format: functional, cell-based
[18] = system: BMDM; assay: Modulation of M2 polarization in C57BL/6J mouse BMDM cells assessed as up regulation of Arg1 mRNA expression at 300 nM measured after 24 hrs by qRT-PCR analysis; format: functional, cell-based; method in brief: as §2
[19] = system: Mus musculus; assay: Antiinflammatory activity in C57BL/6J mouse model of MOG (35 to 55 residues)/pertussis toxin/complete Freund's adjuvant-induced experimental allergic encephalomyelitis assessed as effect on dendritic cell population in CNS by measuring change in CD11c level at 200 mg/kg, ig administered daily starting from 7 days post-immunization measured after 13 to 19 days post-immunization by flow cytometry analysis; format: functional, organism-based; method in brief: as §5
[20] = system: BMDM; assay: Antiinflammatory activity in LPS-induced C57BL/6J mouse BMDM cells assessed as suppression of M1 macrophage-stimulated Th17 cell population by measuring decrease in Il17 level at 300 nM measured after 48 hrs by ELISA; format: functional, cell-based
Method in brief: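 Supernatant collected from the 72 h coculture of CFSE-labelled naïve CD4+ T cells (anti-CD3/anti-CD28, 500 ng/ml each, 1:1) with BMDMs pretreated 48 h with 50 ng/ml LPS plus 300 nM compound. IFN-γ or IL-17A quantified by ELISA. Mean ± SEM, at least three independent experiments.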

In the case of `Cl.Cn1ncc(Cl)c1-c1ccc(C(=O)N[C@@H]2CNCC[C@H]2c2cccc(F)c2)cc1`, the inhibition [1] is reported as “Active”, the Activity [2] is reported as “Active” and the fold induction at 0.3 µM [3] is reported as 1.47. For the same molecule, the inhibition [4] was “Active”, the Activity [5] was “Active” and the AUC(0-inf) [6] was 4740 ng·h/mL. The Activity [7] was “Active”, the Activity [8] was “Active” and the Activity [9] was 11.5%. The Activity [10] was “Active”, the bioavailability [11] was 50.6% and the Tmax [12] was 4.98 min. For the same molecule, the Activity [13] was “Active”, the Activity [14] was 10.1% and the Cmax [15] was 1000 ng/mL. For the same molecule, the Activity [16] was “inactive”, the inhibition [17] was “Active” and the Activity [18] was “Active”. The Activity [19] was “inactive” and the Activity [20] was “Active”.
